Assay outcomes (PubChem)
Only some compounds are listed: those with a hit (about 2.3% of all), similar ones and a draw of the others.
STEP block: inhibitors of human striatal-enriched phosphatase STEP; recombinant STEP, OMFP fluorogenic substrate, fluorescence; P54829; 360,000 tested, 0.25% active; inhibition, % at 20 µM;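 active = inhibition at 20 µM, scaled per plate between control wells, above about 37%, limit read from the data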;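 note: 0% = DMSO with enzyme and substrate and 100% = substrate only without enzyme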
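material = STEP tyrosine phosphatase | reagent = fluorogenic phosphatase substrate OMFP at 25 µM final | doses = single compound dose of 20 µM, 1% DMSO final | schedule = 20 min reaction, room temperature, in the dark | measured by = fluorescence, 480/540 nm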
SUMO1 PPI mod: modulators of human SUMO1-mediated protein-protein interactions | 360,000 tested, 0.33% active | P63165 | inhibition, % at 20 µM | SUMO1 binding to a labelled peptide, TR-FRET, 1 h; in the data active = inhibition above about 37%
Target sequence (P63165 whole entry, looked up): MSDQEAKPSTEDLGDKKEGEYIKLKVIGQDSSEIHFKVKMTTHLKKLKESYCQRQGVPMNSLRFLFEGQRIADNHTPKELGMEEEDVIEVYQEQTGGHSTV
DNMT1 block: blocks human DNA methyltransferase DNMT1. P26358. DNMT1 molecular beacon, Hinp1I cleavage, fluorescence. inhibition (reported as % activation of signal), % at 10 µM. 360,000 tested, 0.83% active; in the data active = inhibition above about 50%
Rpn11 inh: Rpn11 (human) deubiquitinase inhibition; 360,000 tested, 0.59% active; human 26S proteasome, Ub4-pepOG fluorescence polarization; 20S core pre-blocked with epoxomicin; AID 588493; inhibition, % at 20 µM;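 active = inhibition at 20 µM, scaled to each plate's controls, above about 33%, limit read from the data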
Target sequence (O00487 whole entry, looked up): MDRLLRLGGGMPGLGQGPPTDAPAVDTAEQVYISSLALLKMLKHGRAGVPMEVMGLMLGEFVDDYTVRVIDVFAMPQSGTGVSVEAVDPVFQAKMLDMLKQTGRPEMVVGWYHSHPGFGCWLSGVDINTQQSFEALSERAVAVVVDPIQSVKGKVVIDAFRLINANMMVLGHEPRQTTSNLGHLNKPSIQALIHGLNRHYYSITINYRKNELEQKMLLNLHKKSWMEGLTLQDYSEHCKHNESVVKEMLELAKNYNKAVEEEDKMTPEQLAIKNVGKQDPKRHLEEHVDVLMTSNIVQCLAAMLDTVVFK
LMPTP block: LMPTP (human) inhibition; P24666; recombinant LMPTP-A, OMFP fluorogenic substrate, fluorescence intensity; inhibition, % at 20 µM; 360,000 tested, 0.22% active; AID 651560;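 active = compounds that cut the enzyme signal by at least half of the control window in the single-dose screen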;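 note: plate controls were DMSO wells with enzyme plus substrate for no effect and substrate without enzyme for full effect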
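Buffer or medium: Bis-Tris pH 6.0, DTT, detergent; Assay system: LMPTP-A enzyme; Quantity: 0.625 nM enzyme; Detection: endpoint fluorescence intensity; Times: 50 min dark incubation at room temperature; Controls: substrate-only low control, DMSO enzyme-plus-substrate high control; Doses: single 20 µM dose; Read-out: percent inhibition versus substrate-only and uninhibited controls; Reagent: 400 µM OMFP.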
Scp1 inh: Scp-1 (human) phosphatase inhibition | Q9GZU7 | Recombinant Scp1, phosphopeptide, malachite green phosphate absorbance | inhibition, % at 20 µM | 340,000 tested, 0.88% active;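 active = inhibition above about 50% at 20 µM, limit read from the data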;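 note: plate controls were DMSO wells with enzyme for no effect and wells lacking enzyme for full effect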
Target sequence (Q9GZU7 76-261 limits assumed): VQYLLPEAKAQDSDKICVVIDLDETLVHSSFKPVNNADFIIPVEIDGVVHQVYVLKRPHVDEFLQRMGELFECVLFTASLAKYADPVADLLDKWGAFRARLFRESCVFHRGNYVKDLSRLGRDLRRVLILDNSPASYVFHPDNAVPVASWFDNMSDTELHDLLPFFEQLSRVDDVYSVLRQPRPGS
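System: truncated SCP-1 phosphatase (76-261aa); medium: Tris acetate buffer pH 5.5 with MgCl2 and Tween-20; incubation: 45 min room-temperature reaction, 5 min colour, 30 min stabiliser; compound: single 20 µM dose, 1% DMSO; reagent: Phosphorylated 17-residue peptide substrate; read-out: % inhibition at 20 µM; technique: colorimetric free-phosphate detection, absorbance 630 nm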
Rpn11 confirm: Rpn11 inhibition confirmation, single concentration; shares compounds with Rpn11 inh; purified human 26S proteasome, Ub4-pepOG fluorescence polarization; proteasome pretreated with epoxomicin; inhibition, % at 20 µM; 1,900 tested, 29% active; AID 602318
MMP-2 counter: blocks human MMP-2, flagging nonselective RPN11 hits. shares compounds with Rpn11 inh. AID 602330. inhibition, % at 20 µM. 1,900 tested, 4% active. recombinant MMP-2, FRET peptide cleavage fluorescence;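 note: human MMP-2 activated beforehand with APMA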
Thrombin inh: counter-screen for RPN11 inhibitors: inhibition of bovine thrombin | inhibition, % at 20 µM | shares compounds with Rpn11 inh | 1,900 tested, 13% active | AID 602333 | bovine thrombin cleavage of Ub4-pepOG, fluorescence polarization;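 active = mean inhibition at least 40% at 20 µM, or signal 3 deviations below plate average, so some actives read negative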;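 note: plate controls were thrombin with DMSO for no effect and buffer wells lacking thrombin for full effect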
The depositor's hits bear a star. Cut-off read from the data, not from the text of the source, unless noted: active = inhibition above about 40%; inactive = the rest.

How did COc1ccc(-n2cccc2/C=C2/NC(=O)N(c3cccc(Cl)c3)C2=O)cc1 do in these assays?
STEP block: 2; SUMO1 PPI mod: 1; DNMT1 block: 11; Rpn11 inh: 41*; LMPTP block: -1; Scp1 inh: 7; Rpn11 confirm: 6; MMP-2 counter: -18; Thrombin inh: 4

What do the screens show for `COc1ccc(/C=C2\Oc3cc(OCC(=O)N4CCC[C@H]4CO)ccc3C2=O)c(OC)c1`?
STEP block: -1; SUMO1 PPI mod: -22; DNMT1 block: -7; Rpn11 inh: 75*; LMPTP block: 0; Scp1 inh: 27; Rpn11 confirm: 73*; MMP-2 counter: -53; Thrombin inh: 62*

How did CN1C(C)(C)CC(O)(C(=O)O)CC1(C)C do in these assays?
STEP block: 2; SUMO1 PPI mod: 2; DNMT1 block: 1; Rpn11 inh: -9; LMPTP block: -2

Results for CN1CCN(c2ccc(-c3cc(NC=O)c4ncc(-c5ccc(F)c(Cl)c5)n4c3)cc2)CC1 ?
STEP block: 4; SUMO1 PPI mod: -52; DNMT1 block: -32; Rpn11 inh: 48*; LMPTP block: 0; Rpn11 confirm: 27; MMP-2 counter: -8; Thrombin inh: 14

Results for CN(CC(=O)Nc1ccc(Cl)cc1)C(=O)CCc1nc2sc3c(c2c(=O)[nH]1)CCCC3 ?
STEP block: 1; SUMO1 PPI mod: -11; DNMT1 block: 42; Rpn11 inh: 52*; LMPTP block: 6; Scp1 inh: 36; Rpn11 confirm: 72*; MMP-2 counter: -31; Thrombin inh: 26

Results for COC(=O)c1nc(NC(=O)c2cc(OC)c(OC)c(OC)c2)n[nH]1 ?
STEP block: 1; SUMO1 PPI mod: 5; DNMT1 block: -1; Rpn11 inh: 4; LMPTP block: 0; Scp1 inh: -1

Results for COC(=O)C1=C(C(=O)OC)[C@@H]2Nc3ccccc3[C@@]23C[C@@H](C(=O)OC)N=C3N1 ?
STEP block: -1; SUMO1 PPI mod: 6; DNMT1 block: 12; Rpn11 inh: -4; LMPTP block: 0; Scp1 inh: -4

How did Cc1ccc(C(=O)COC(=O)c2cc(=O)[nH]c3ccccc23)cc1C do in these assays?
STEP block: 25; SUMO1 PPI mod: 10; DNMT1 block: 22; Rpn11 inh: 100*; LMPTP block: 24; Scp1 inh: 81*; Rpn11 confirm: 59*; MMP-2 counter: 13; Thrombin inh: 4

What do the screens show for `CCOC(=O)C1C(=O)NC(C(=O)OCC)(C(=O)OCC)C1CC` (centres undefined)?
STEP block: 2; SUMO1 PPI mod: -2; DNMT1 block: 2; Rpn11 inh: 2; LMPTP block: -2; Scp1 inh: -7

Results for COc1cccc(C(=O)CN2C(=O)C(C)(C)Oc3ccc(C(=O)N4CCCCCC4)cc32)c1 ?
STEP block: 3; SUMO1 PPI mod: 0; DNMT1 block: -2; Rpn11 inh: 163*; LMPTP block: 0; Scp1 inh: -6; Rpn11 confirm: -4; MMP-2 counter: -42; Thrombin inh: -14

Results for CCn1nc(NC(=O)c2ccccn2)c2cc3cccc(C)c3nc21 ?
STEP block: 1; SUMO1 PPI mod: -2; DNMT1 block: 3; Rpn11 inh: 68*; LMPTP block: 0; Scp1 inh: -9; Rpn11 confirm: 4; MMP-2 counter: -25; Thrombin inh: 15

Results for N#C/C(=C\c1ccc(O)c(O)c1)C(=O)Nc1ccccc1 ?
STEP block: 1; SUMO1 PPI mod: -26; DNMT1 block: 5; Rpn11 inh: 56*; LMPTP block: -1; Scp1 inh: -20; Rpn11 confirm: 91*; MMP-2 counter: 9; Thrombin inh: 27

Results for Cc1cc(=O)oc2cc(OCC(=O)c3ccc4c(c3)NC(=O)CO4)ccc12 ?
STEP block: 2; SUMO1 PPI mod: 42*; DNMT1 block: 16; Rpn11 inh: 45*; LMPTP block: 39; Scp1 inh: 3; Rpn11 confirm: 3; MMP-2 counter: -24; Thrombin inh: -6

Results for CCC(CC)CN1CCC(CN2C(=S)NC[C@@H]2CC(C)C)CC1 ?
STEP block: -2; SUMO1 PPI mod: 0; DNMT1 block: 2; Rpn11 inh: -2; LMPTP block: -1; Scp1 inh: -5

Results for CCCOc1ccc(C(=O)NC(=S)N2CCN(c3cc4c(cc3F)c(=O)c(C(=O)O)cn4CC)CC2)cc1 ?
STEP block: 3; SUMO1 PPI mod: 6; DNMT1 block: 0; Rpn11 inh: 154*; LMPTP block: 49; Scp1 inh: -1; Rpn11 confirm: -7; MMP-2 counter: -19; Thrombin inh: -10

Results for Oc1ccccc1N=Nc1nc(-c2ccccc2)c(-c2ccccc2)[nH]1 ?
STEP block: 4; SUMO1 PPI mod: -22; DNMT1 block: -11; Rpn11 inh: 54*; LMPTP block: 10; Scp1 inh: 11; Rpn11 confirm: 23; MMP-2 counter: 10; Thrombin inh: 20

How did Cc1ccc2c(C)nc(Nc3nc(CSc4nnnn4-c4ccccc4)cc(=O)[nH]3)nc2c1 do in these assays?
STEP block: 4; SUMO1 PPI mod: 0; DNMT1 block: -6; Rpn11 inh: -3; LMPTP block: 8; Scp1 inh: -2

What do the screens show for `CC(C)(C)c1nc2ccccc2c2nnc(SCC(=O)Nc3nc4ccccc4s3)n12`?
STEP block: 7; SUMO1 PPI mod: -1; DNMT1 block: 49; Rpn11 inh: 188*; LMPTP block: 1; Scp1 inh: 4; Rpn11 confirm: 81*; MMP-2 counter: -1; Thrombin inh: -2

What do the screens show for `CC(Oc1ccccc1)C(=O)N1CCN=C1SCc1ccc(F)cc1` (centres undefined)?
STEP block: 0; SUMO1 PPI mod: -2; DNMT1 block: 12; Rpn11 inh: -6; LMPTP block: 0; Scp1 inh: -4

How did O=S(=O)(c1cccc2ccccc12)N1CCC2CC1c1cc(Cl)ccc12 (centres undefined) do in these assays?
STEP block: 2; SUMO1 PPI mod: 4; DNMT1 block: 1; Rpn11 inh: 2; LMPTP block: 3; Scp1 inh: -17
